Assays:
[1] = target: T1, Cystic fibrosis transmembrane conductance regulator (Homo sapiens, UniProt P13569); assay: Percent activation of wild type CFTR dependent efflux was determined by measuring the rate of iodide [125I]- efflux from transfected CHO cells; assay type: functional, cell-based; design: concentration or dose not given beside the values
Procedure, shortened: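 CHO cells stably expressing wild-type CFTR (MEM, 7% FBS, 100 μM methotrexate), grown in 24-well plates. Loaded 30 min at 37 °C in efflux buffer (NaCl/KCl/MgCl2/glucose/HEPES, pH 7.4) with 1 μM KI and 125I; medium sampled every 1 min up to 11 min, drug after four baseline aliquots, compounds at 250 μM. Peak efflux rate expressed relative to 5 μM forskolin (=100%); mean ± SEM, n experiments.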
Target sequence in this assay (P13569 whole entry, looked up): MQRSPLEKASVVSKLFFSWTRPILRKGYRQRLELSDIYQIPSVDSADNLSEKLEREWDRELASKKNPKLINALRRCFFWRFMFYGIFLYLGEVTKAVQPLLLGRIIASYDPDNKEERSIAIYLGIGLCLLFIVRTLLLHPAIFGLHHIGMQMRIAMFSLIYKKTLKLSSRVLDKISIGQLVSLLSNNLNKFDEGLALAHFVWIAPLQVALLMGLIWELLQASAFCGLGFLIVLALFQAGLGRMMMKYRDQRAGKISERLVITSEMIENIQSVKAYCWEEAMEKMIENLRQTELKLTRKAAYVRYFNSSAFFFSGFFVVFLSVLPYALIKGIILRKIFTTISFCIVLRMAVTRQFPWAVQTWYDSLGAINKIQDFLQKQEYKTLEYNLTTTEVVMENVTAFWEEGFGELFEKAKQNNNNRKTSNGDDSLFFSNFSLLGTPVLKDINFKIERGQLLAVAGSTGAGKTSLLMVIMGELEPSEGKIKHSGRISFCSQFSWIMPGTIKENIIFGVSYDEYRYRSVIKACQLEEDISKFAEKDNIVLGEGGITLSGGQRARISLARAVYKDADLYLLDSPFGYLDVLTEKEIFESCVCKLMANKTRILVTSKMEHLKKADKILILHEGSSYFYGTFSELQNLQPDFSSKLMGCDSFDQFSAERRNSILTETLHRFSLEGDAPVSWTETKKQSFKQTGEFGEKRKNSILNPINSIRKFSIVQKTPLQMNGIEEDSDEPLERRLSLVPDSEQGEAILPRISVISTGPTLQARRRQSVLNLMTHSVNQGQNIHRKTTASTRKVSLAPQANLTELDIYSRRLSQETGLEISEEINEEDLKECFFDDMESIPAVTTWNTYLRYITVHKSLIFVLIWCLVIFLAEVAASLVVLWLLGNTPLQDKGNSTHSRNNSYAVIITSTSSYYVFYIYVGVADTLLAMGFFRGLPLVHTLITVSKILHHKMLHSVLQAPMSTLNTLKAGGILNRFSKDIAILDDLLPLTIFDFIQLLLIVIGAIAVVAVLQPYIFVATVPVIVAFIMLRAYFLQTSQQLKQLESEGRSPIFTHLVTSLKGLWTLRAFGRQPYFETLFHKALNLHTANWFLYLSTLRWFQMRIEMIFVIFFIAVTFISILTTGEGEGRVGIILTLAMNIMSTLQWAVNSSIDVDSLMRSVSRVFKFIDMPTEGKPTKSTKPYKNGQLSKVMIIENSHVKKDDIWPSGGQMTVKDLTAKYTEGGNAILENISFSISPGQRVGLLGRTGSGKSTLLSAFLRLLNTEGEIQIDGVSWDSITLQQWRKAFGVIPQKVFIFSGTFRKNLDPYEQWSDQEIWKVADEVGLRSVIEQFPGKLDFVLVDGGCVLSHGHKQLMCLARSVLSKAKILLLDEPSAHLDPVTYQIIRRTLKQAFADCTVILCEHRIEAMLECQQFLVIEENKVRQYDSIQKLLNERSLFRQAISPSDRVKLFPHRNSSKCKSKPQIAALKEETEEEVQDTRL

[2] = target: Cystic fibrosis transmembrane conductance regulator (Homo sapiens, UniProt P13569, G551D); assay: Half-Maximal effective concentration of compound required to stimulate of G551D-CFTR activity in the presence of 10 uM Fsk; assay type: functional
Sequence of Cystic fibrosis transmembrane conductance regulator (Homo sapiens, UniProt P13569, G551D) (P13569 whole entry G551D): as the sequence (P13569 whole entry, looked up) above, with G551D counted along it
Procedure, shortened: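 G551D-CFTR stably expressed in CHO cells. The ¹²⁵I efflux assay was run on a robot: cells were loaded for 30 min at 37 °C in HEPES buffer pH 7.4 containing 1 μM KI and 1 μCi/mL ¹²⁵I, and efflux was sampled each minute for up to 11 min (4 baseline samples). Cells were exposed to 10 μM Fsk, then to increasing compound concentrations. EC50 came from %-of-maximal-effect curves, n = 6, mean ± SEM.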

[3] = target: T1, Cystic fibrosis transmembrane conductance regulator; assay: Half-Maximal effective concentration of compound required to stimulate of wild type-CFTR activity in the presence of 1 uM Fsk
Target sequence in this assay (P13569 whole entry): as the sequence (P13569 whole entry, looked up) above

| Activation [1] [%] | EC50 [2] [µM] | EC50 [3] [µM] | Structure (SMILES) |
| --- | --- | --- | --- |
| < 5 |  |  | Nc1cc2cccc[n+]2c2cccc(Cl)c12 |
| 6 |  |  | Oc1c(-c2ccccc2)c2cccc[n+]2c2c(Cl)cccc12 |
| 19 |  |  | Cc1c(O)c2cccc(Cl)c2[n+]2ccccc12 |
| 24 | > 200 | 141 | Oc1cc2cccc[n+]2c2c(Cl)cccc12 |
| < 5 |  |  | CCOC(=O)c1c(O)c2cc(F)ccc2[n+]2ccccc12 |
| 20 | > 200 | 146 | Oc1cc2cccc[n+]2c2cccc(Cl)c12 |
| 26 | 32 | 26 | CC(C)Cc1c(O)c2cccc(Cl)c2[n+]2ccccc12 |
| 33 | 0.75 | 1.7 | CCCCc1c(O)c2c(Cl)cccc2[n+]2ccccc12 |
| 45 | 34 | 23.5 | CCCCc1c(O)c2cccc(Cl)c2[n+]2ccccc12 |
| 8 |  |  | CCOC(=O)c1c(O)c2c(F)cccc2[n+]2ccccc12 |
| 37 | 95 | 70.5 | CCOC(=O)c1c(O)c2cccc(F)c2[n+]2ccccc12 |
| 6 |  |  | CCOC(=O)c1c(O)c2ccc(F)cc2[n+]2ccccc12 |
| < 5 |  |  | Nc1cc2cccc[n+]2c2c(Cl)cccc12 |
| 32 | 48 | 54.2 | CCCc1c(O)c2cccc(Cl)c2[n+]2ccccc12 |
| 38 | 20 | 21 | CCCCCc1c(O)c2cccc(Cl)c2[n+]2ccccc12 |

The remaining lines, values behind:

| Structure (SMILES) | Activation [1] [%] | EC50 [2] [µM] | EC50 [3] [µM] |
| --- | --- | --- | --- |
| Oc1cc2cccc[n+]2c2ccc(Cl)cc12 | 18 |  |  |
| Oc1cc2cccc[n+]2c2cc(F)ccc12 | 16 |  |  |
| Oc1cc2cccc[n+]2c2ccc(F)cc12 | 11 |  |  |
| Nc1cc2[n+](c3ccc(Cl)cc13)CCc1c-2[nH]c2ccccc12 | 6 |  |  |
| Oc1c2c3c(ccc[n+]3c3cccc(F)c13)CC2 | < 5 |  |  |
| Nc1cc2[n+](c3cccc(Cl)c13)CCc1c-2[nH]c2ccccc12 | 30 |  |  |
| Oc1cc2cccc[n+]2c2cc(Cl)ccc12 | < 5 |  |  |
| Oc1cc2cccc[n+]2c2cccc(F)c12 | < 5 |  |  |
| Oc1cc2cccc[n+]2c2c(F)cccc12 | < 5 |  |  |
| C=C[C@@]1(C)CC(=O)[C@]2(O)[C@@]3(C)[C@@H](O)CCC(C)(C)[C@@H]3[C@H](O)[C@H](OC(C)=O)[C@@]2(C)O1 | 100 |  |  |
| Nc1cc2[n+](c3c(Cl)cccc13)CCc1c-2[nH]c2ccccc12 | 46 |  |  |

— ChEMBL document CHEMBL1148470, “Synthesis, SAR, crystal structure, and biological evaluation of benzoquinoliziniums as activators of wild-type and mutant cystic fibrosis transmembrane conductance regulator channels” (J Med Chem, 2004)
